Screening data as filed in PubChem BioAssay.
Many of the other results were omitted from the sample, so hits are more common in it than they were.
A1 apoptosis 2 – compounds inhibiting A1, read as caspase activation | MEF A1-2A-BIM cells, caspase-Glo luminescence, 3 h; percent of clofoctol response, DMSO zero | caspase activation, % (no concentration beside the values) | 24,000 tested, under 10 active | AID 2465; in the data active = caspase activation above about 5.9%
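System: mouse embryonic fibroblasts co-expressing A1 and BIM (A1-2A-BIM), primed for A1 dependence; amount: 2500 cells/well; doses: 50 nL pinned compound; schedule: cells settled overnight, compound exposure 3 h at 37 °C, 5% CO2; detection: Caspase-Glo 3/7 luminescence, 1 h at room temperature; read-out: Caspase-3/7 activation, seen as rise in luminescence signal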
INS-1E ATP HTS – rescue of cytokine-induced death in INS-1E beta cells; hit rate 0.1% among 20,000; INS-1E cytokine-induced death, ATP luminescence, 48 h; normalised: neutral wells 0, positive control 100; protection from cytokine-induced ATP loss, % at 10 µM;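 active = mean replicate protection from cytokine-induced ATP loss at least 50% and at least 75% of replicates each reaching 50%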
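Assay system: INS-1E rat insulinoma cells. Amount: 8000 cells per well. Medium: phenol-red-free RPMI with 5% fetal bovine serum. Reagent: IL-1β, TNF-α and IFN-γ cytokine mix. Doses: one compound concentration, pin transfer. Schedule: 48 h co-treatment, 10 min post-lysis read. Detection: CellTiter-Glo luminescence measuring cellular ATP.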
T cruzi intra – blocks T. cruzi growth inside host cells; intracellular Trypanosoma cruzi in host cells, plate reader; activity score (inhibition), % at 5.01 µM; hit rate 4.9% among 22,000; AID 651903; in the data active = activity score above about 55%;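 also: parasites and compound incubated about four days before reading; 0% = median of neutral control wells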
* hit, by the source's call; ? = inconclusive; . = no result shown.

SMILES	A1 apoptosis 2	INS-1E ATP HTS	T cruzi intra
C[C@H](CO)N1C[C@H](C)[C@H](CN(C)C(=O)Nc2cccc3ccccc23)Oc2ncc(C#CC(C)(C)O)cc2C1=O	.	.	-9
CC(C)NC(=O)N(C)C[C@H]1Oc2ccc(NS(C)(=O)=O)cc2C(=O)N([C@@H](C)CO)C[C@@H]1C	.	1	-16
C[C@H]1CN([C@@H](C)CO)C(=O)c2cccc(NC(=O)c3ccncc3)c2O[C@H]1CN(C)Cc1ccc(-c2ccccc2)cc1	2	-10	72*
C[C@@H]1CCCCO[C@@H](CN(C)Cc2ccc(Cl)c(Cl)c2)[C@@H](C)CN([C@@H](C)CO)C(=O)c2cc(NS(=O)(=O)c3ccc(F)cc3)ccc2O1	0	.	.
C[C@H](CO)N1C[C@H](C)[C@H](CN(C)S(=O)(=O)c2cccc(F)c2)Oc2ncc(C#Cc3ccc(F)cc3)cc2C1=O	.	-15	64*
C[C@H]1CN([C@@H](C)CO)C(=O)Cc2cc(NS(=O)(=O)c3ccc(F)cc3)ccc2O[C@@H]1CN(C)C(=O)Nc1ccccc1	.	-3	-9
C[C@H](CO)N1C[C@H](C)[C@H](CN(C)C(=O)Nc2cccc3ccccc23)Oc2c(NC(=O)Nc3ccc(C(F)(F)F)cc3)cccc2C1=O	.	-14	66*
C[C@@H]1CN([C@H](C)CO)C(=O)Cc2cc(NC(=O)Nc3ccc(C(F)(F)F)cc3)ccc2O[C@H]1CN(C)Cc1ccc(Cl)c(Cl)c1	.	4	11
C[C@@H]1CN([C@H](C)CO)C(=O)c2cc(N(C)C)ccc2O[C@@H]1CN(C)Cc1ccc(Cl)c(Cl)c1	-1	-6	21
CC(C)NC(=O)N(C)C[C@H]1Oc2ccc(NC(=O)C3CC3)cc2C(=O)N([C@@H](C)CO)C[C@@H]1C	1	11	-2
C[C@@H]1CCCCO[C@@H](CN(C)Cc2ccccc2)[C@@H](C)CN([C@@H](C)CO)C(=O)c2cc(NC(=O)NC3CCCCC3)ccc2O1	1	.	.
C[C@@H]1CN([C@H](C)CO)C(=O)Cc2cc(NS(=O)(=O)c3ccc(F)cc3)ccc2O[C@@H]1CN(C)Cc1ccc(-c2ccccc2)cc1	.	-25	68*
Cc1ccc(S(=O)(=O)Nc2ccc3c(c2)CC(=O)N([C@@H](C)CO)C[C@@H](C)[C@@H](CN(C)Cc2ccc(C(F)(F)F)cc2)O3)cc1	0	-31	64*
C[C@H](CO)N1C[C@H](C)[C@@H](CN(C)Cc2ccc(C(F)(F)F)cc2)Oc2ccc(NC(=O)C3CC3)cc2C1=O	0	-3	8
Cc1noc(C)c1S(=O)(=O)Nc1ccc2c(c1)C(=O)N([C@H](C)CO)C[C@@H](C)[C@@H](CN(C)Cc1ccc(Cl)c(Cl)c1)O2	.	-8	5
C[C@@H]1CN([C@@H](C)CO)C(=O)Cc2cc(NS(=O)(=O)c3cccs3)ccc2O[C@@H]1CN(C)Cc1ccc(Oc2ccccc2)cc1	.	-20	63*
Cc1ccc(S(=O)(=O)Nc2ccc3c(c2)C(=O)N([C@@H](C)CO)C[C@H](C)[C@@H](CN(C)C(=O)Nc2ccc(C(F)(F)F)cc2)OCCCC[C@@H](C)O3)cc1	-1	.	.
C[C@@H]1CN([C@@H](C)CO)C(=O)CCCn2cc(nn2)CO[C@@H]1CN(C)C(=O)CCCN(C)C	0	.	-20
C[C@H](CO)N1C[C@H](C)[C@H](CN(C)Cc2ccc(C(F)(F)F)cc2)Oc2ccc(NC(=O)Cc3ccccc3)cc2CC1=O	0	6	?
C[C@H]1CN([C@@H](C)CO)C(=O)CCCn2nncc2CO[C@H]1CN(C)C(=O)c1cc(-c2ccccc2)on1	.	.	-4
C[C@H](CO)N1C[C@H](C)[C@H](CN(C)C(=O)Nc2ccc(F)cc2)Oc2c(NC(=O)c3ccc(-c4nccs4)cc3)cccc2C1=O	.	14	-12
C[C@@H]1CN([C@@H](C)CO)C(=O)c2cccc(NC(=O)c3nc4ccccc4s3)c2O[C@@H]1CN(C)CC1CCCCC1	.	-48	76*
C[C@@H]1CN([C@@H](C)CO)C(=O)Cc2cc(NC(=O)Nc3ccccc3)ccc2O[C@@H]1CN(C)Cc1ccc(Oc2ccccc2)cc1	.	-74	81*
C[C@@H]1CN([C@H](C)CO)C(=O)Cc2cc(NC(=O)Cc3cn(C)c4ccccc34)ccc2O[C@H]1CN(C)Cc1ccncc1	-2	14	-15
C[C@@H]1CN([C@H](C)CO)C(=O)Cc2cc(N(C)C)ccc2O[C@@H]1CN(C)Cc1ccc2c(c1)OCO2	.	-7	-23
